Active and inactive are the calls of the source. The rule behind the calls is not given here.
Columns and labels:
[1] = target: Small ribosomal subunit protein eS6 (Homo sapiens) (UniProt P62753); experiment: Inhibition of S6 ribosomal protein in HEK293 cells assessed as reduction in insulin-induced S6 phosphorylation at Ser240/244 residue by NanoBiT cell-based immunoassay
[2] = target: Small ribosomal subunit protein eS6 (Homo sapiens) (UniProt P62753); experiment: Inhibition of S6 ribosomal protein in HEK293 cells assessed as reduction in serum-induced S6 phosphorylation at Ser235/236 residue by NanoBiT cell-based immunoassay
[3] = target: Eukaryotic translation initiation factor 4E-binding protein 1 (Homo sapiens) (UniProt Q13541); experiment: Inhibition of 4E-BP1 in human MCF7 cells assessed as reduction in insulin-induced 4E-BP1 phosphorylation at Ser65 residue by NanoBiT cell-based immunoassay
Eukaryotic translation initiation factor 4E-binding protein 1 (Homo sapiens), sequence (Q13541 whole entry): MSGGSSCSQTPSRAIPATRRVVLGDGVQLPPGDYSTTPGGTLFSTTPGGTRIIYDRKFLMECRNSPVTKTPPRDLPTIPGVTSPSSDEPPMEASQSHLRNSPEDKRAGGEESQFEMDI

[4] = target: Eukaryotic translation initiation factor 4E-binding protein 1 (Homo sapiens) (UniProt Q13541); experiment: Inhibition of 4E-BP1 in HEK293 cells assessed as reduction in insulin-induced 4E-BP1 phosphorylation at Ser65 residue by NanoBiT cell-based immunoassay
[5] = target: Small ribosomal subunit protein eS6 (Homo sapiens) (UniProt P62753); experiment: Inhibition of S6 ribosomal protein in HEK293 cells assessed as reduction in serum-induced S6 phosphorylation at Ser240/244 residue by NanoBiT cell-based immunoassay
[6] = target: Small ribosomal subunit protein eS6 (Homo sapiens) (UniProt P62753); experiment: Inhibition of S6 ribosomal protein in HEK293 cells assessed as reduction in insulin-induced S6 phosphorylation at Ser235/236 residue by NanoBiT cell-based immunoassay
MCF7 [7] = experiment: Inhibition of IKK in human MCF7 cells assessed as effect on TNFalpha-induced p65 expression at 10 uM preincubated for 1 hr followed by TNFalpha-stimulation and measured after 10 mins by NanoBiT cell-based immunoassay; details: time 70.0 min
[8] = system: Primary mammary epithelial cell; experiment: Inhibition of IKK in human primary mammary epithelial cells assessed as reduction in IL-1beta-induced IkappaBalpha phosphorylation at serine 32 residue preincubated for 1 hr followed by IL-1beta-stimulation and measured after 10 mins by NanoBiT cell-based immunoassay; details: time 70.0 min
MCF7 [9] = experiment: Inhibition of IKK in human MCF7 cells assessed as reduction in TNFalpha-induced IkappaBalpha degradation preincubated for 1 hr followed by TNFalpha-stimulation and measured after 30 mins by NanoBiT cell-based immunoassay; details: time 1.5 hrs
Outline: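 MCF-7 cells (50,000/well, seeded overnight) were preincubated 1 h with graded inhibitor concentrations, then stimulated with TNFα (50 ng per ml, 30 min). Digitonin lysis was followed by NanoBiT total IκBα immunoassay: a rabbit/mouse primary pair plus SmBiT/LgBiT-labelled secondaries for 90 min at 23 °C, then Nano-Glo substrate and luminescence read. IC50 was taken from the dose–response.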

MCF7 [10] = experiment: Inhibition of IKK in human MCF7 cells assessed as reduction in TNFalpha-induced IkappaBalpha phosphorylation at serine 32 residue at 10 uM preincubated for 1 hr followed by TNFalpha-stimulation and measured after 10 mins by NanoBiT cell-based immunoassay; details: time 70.0 min
Ramos [11] = experiment: Inhibition of IKK in human Ramos cells assessed as reduction in TNFalpha-induced IkappaBalpha phosphorylation at serine 32 residue preincubated for 1 hr followed by TNFalpha-stimulation and measured after 10 mins by NanoBiT cell-based immunoassay; details: time 70.0 min
HeLa [12] = experiment: Inhibition of IKK in human HeLa cells assessed as reduction in IL-1beta-induced IkappaBalpha phosphorylation at serine 32 residue preincubated for 1 hr followed by IL-1beta-stimulation and measured after 10 mins by NanoBiT cell-based immunoassay; details: time 70.0 min
Ramos [13] = experiment: Inhibition of IKK in human Ramos cells assessed as reduction in IL-1beta-induced IkappaBalpha phosphorylation at serine 32 residue preincubated for 1 hr followed by IL-1beta-stimulation and measured after 10 mins by NanoBiT cell-based immunoassay; details: time 70.0 min
MCF7 [14] = experiment: Inhibition of IKK in human MCF7 cells assessed as reduction in IL-1beta-induced IkappaBalpha phosphorylation at serine 32 residue preincubated for 1 hr followed by IL-1beta-stimulation and measured after 10 mins by NanoBiT cell-based immunoassay; details: dose 10.0 µM, time 70.0 min
HeLa [15] = experiment: Inhibition of IKK in human HeLa cells assessed as reduction in TNFalpha-induced IkappaBalpha phosphorylation at serine 32 residue preincubated for 1 hr followed by TNFalpha-stimulation and measured after 10 mins by NanoBiT cell-based immunoassay; details: time 70.0 min
MCF7 [16] = experiment: Inhibition of IKK in human MCF7 cells assessed as reduction in TNFalpha-induced total IkappaBalpha expression at 10 uM preincubated for 1 hr followed by TNFalpha-stimulation and measured after 10 mins by NanoBiT cell-based immunoassay; details: time 70.0 min
MCF7 [17] = experiment: Inhibition of IKK in human MCF7 cells assessed as reduction in IL-1beta-induced p65 phosphorylation at serine 536 residue preincubated for 1 hr followed by IL-1beta-stimulation and measured after 10 mins by NanoBiT cell-based immunoassay; details: time 70.0 min
MCF7 [18] = experiment: Inhibition of IKK in human MCF7 cells assessed as reduction in TNFalpha-induced p65 phosphorylation at serine 536 residue at 10 uM preincubated for 1 hr followed by TNFalpha-stimulation and measured after 10 mins by NanoBiT cell-based immunoassay; details: time 70.0 min
[19] = system: Primary mammary epithelial cell; experiment: Inhibition of IKK in human primary mammary epithelial cells assessed as reduction in TNFalpha-induced IkappaBalpha phosphorylation at serine 32 residue preincubated for 1 hr followed by TNFalpha-stimulation and measured after 10 mins by NanoBiT cell-based immunoassay; details: time 70.0 min
[20] = target: T1, Retinoblastoma-associated protein (Homo sapiens) (UniProt P06400); experiment: Inhibition of RB protein in human MCF7 cells assessed as reduction in EGF-induced Rb phosphorylation at Ser807/811 residue by NanoBiT cell-based immunoassay
T1 sequence (whole entry): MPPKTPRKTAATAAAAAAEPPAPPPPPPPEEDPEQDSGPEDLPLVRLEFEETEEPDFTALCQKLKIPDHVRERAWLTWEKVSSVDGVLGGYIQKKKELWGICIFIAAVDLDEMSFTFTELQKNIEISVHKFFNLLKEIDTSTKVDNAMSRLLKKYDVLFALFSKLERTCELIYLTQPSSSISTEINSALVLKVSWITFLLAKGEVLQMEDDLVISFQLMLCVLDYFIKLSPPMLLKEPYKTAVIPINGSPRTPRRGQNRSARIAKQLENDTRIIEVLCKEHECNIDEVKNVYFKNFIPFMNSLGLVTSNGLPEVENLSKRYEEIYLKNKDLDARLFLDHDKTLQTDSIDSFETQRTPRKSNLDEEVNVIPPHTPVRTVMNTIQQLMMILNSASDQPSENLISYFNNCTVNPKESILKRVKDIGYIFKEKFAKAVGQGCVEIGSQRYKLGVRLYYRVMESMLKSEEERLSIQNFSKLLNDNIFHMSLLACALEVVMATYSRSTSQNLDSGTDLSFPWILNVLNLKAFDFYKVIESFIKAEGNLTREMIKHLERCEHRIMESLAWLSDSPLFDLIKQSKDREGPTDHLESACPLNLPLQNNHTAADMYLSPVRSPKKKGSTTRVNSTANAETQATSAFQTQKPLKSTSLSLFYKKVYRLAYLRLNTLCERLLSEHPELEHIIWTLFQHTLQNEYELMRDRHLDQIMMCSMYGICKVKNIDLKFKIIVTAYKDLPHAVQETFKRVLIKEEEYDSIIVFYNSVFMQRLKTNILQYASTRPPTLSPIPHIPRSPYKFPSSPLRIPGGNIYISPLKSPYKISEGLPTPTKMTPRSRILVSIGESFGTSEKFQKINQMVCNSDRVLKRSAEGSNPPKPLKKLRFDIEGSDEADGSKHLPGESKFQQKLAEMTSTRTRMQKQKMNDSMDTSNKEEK

[21] = target: T1, Retinoblastoma-associated protein (Homo sapiens); experiment: Inhibition of RB protein in human MCF7 cells assessed as reduction in EGF-induced Rb phosphorylation at Ser780 residue by NanoBiT cell-based immunoassay
[22] = target: T1, Retinoblastoma-associated protein (Homo sapiens); experiment: Inhibition of RB protein in human MCF7 cells assessed as reduction in 17beta-estradiol-induced Rb phosphorylation at Ser807/811 residue by NanoBiT cell-based immunoassay
[23] = target: T1, Retinoblastoma-associated protein (Homo sapiens); experiment: Inhibition of RB protein in human MCF7 cells assessed as reduction in 17beta-estradiol-induced Rb phosphorylation at Ser780 residue by NanoBiT cell-based immunoassay
MCF7 [24] = experiment: Inhibition of PI3K in human MCF7 cells assessed as reduction in insulin-induced AKT S473 phosphorylation at 20 uM preincubated for 1 hr followed by insulin stimulation and measured after 10 mins by NanoBiT cell-based immunoassay; details: time 70.0 min
Outline: (§1)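 MCF-7 cells, 50,000/well, were held overnight without serum. They were pretreated 1 h with 20 µM inhibitor, then given insulin (1 µM, 10 min). After 20 min digitonin lysis with protease/phosphatase inhibitors, AKT S473 phosphorylation (20) or total AKT (1) was read by NanoBiT immunoassay (antibody mix 90 min, 23 °C; Nano-Glo luminescence). Means ± S.E.M., n = 3 technical replicates.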

MCF7 [25] = experiment: Inhibition of PI3K in human MCF7 cells assessed as reduction in insulin-induced AKT T308 phosphorylation preincubated for 1 hr followed by insulin stimulation and measured after 10 mins by NanoBiT cell-based immunoassay; details: time 70.0 min
[26] = Effect on total AKT expression in human MCF7 cells at 20 uM measured after 1 hr by NanoBiT cell-based immunoassay; type: toxicity; details: mcf7, 1 h; outline: as §1
MCF7 [27] = experiment: Inhibition of PI3K in human MCF7 cells assessed as reduction in IGF1-induced AKT S473 phosphorylation preincubated for 1 hr followed by IGF1 stimulation and measured after 10 mins by NanoBiT cell-based immunoassay; details: time 70.0 min
MCF7 [28] = experiment: Inhibition of PI3K in human MCF7 cells assessed as reduction in insulin-induced AKT S473 phosphorylation preincubated for 1 hr followed by insulin stimulation and measured after 10 mins by NanoBiT cell-based immunoassay; details: time 70.0 min
Outline: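 For this dose–response, serum-starved MCF-7 cells (50,000/well, overnight without serum) were pretreated 1 h with a concentration series of inhibitor, then stimulated with insulin (1 µM, 10 min). p-AKT S473 was measured by NanoBiT immunoassay: digitonin lysis 20 min, primary pair plus NanoBiT secondaries 90 min at 23 °C, Nano-Glo luminescence. IC50 was derived from the titration.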

Question: For CO[C@H]1C[C@@H]2CC[C@@H](C)[C@@](O)(O2)C(=O)C(=O)N2CCCC[C@H]2C(=O)O[C@H]([C@H](C)C[C@@H]2CC[C@@H](O)[C@H](OC)C2)CC(=O)[C@H](C)/C=C(\C)[C@@H](O)[C@@H](OC)C(=O)[C@H](C)C[C@H](C)/C=C/C=C/C=C/1C, which inhibition [1] is on record?
Answer: The inhibition was “Active”.

Question: And the inhibition [2]?
Answer: The inhibition was “Active”.

Question: What about the inhibition [3] of the same molecule?
Answer: The inhibition was “Active”.

Question: What about the inhibition [4] of the same molecule?
Answer: The inhibition was “Active”.

Question: And the inhibition [5]?
Answer: Its inhibition is “Active”.

Question: And the inhibition [6]?
Answer: The inhibition was “Active”.

Question: With O=C(c1ccc(Nc2nccc(-c3cc4ccccc4s3)n2)cc1)N1CCC(N2CCCC2)CC1 as the molecule, how does the inhibition (MCF7 [7]) read?
Answer: The inhibition was “inactive”.

Question: What about the inhibition [8] of the same molecule?
Answer: The inhibition was “Active”.

Question: What about the inhibition (MCF7 [9]) of the same molecule?
Answer: Its inhibition is “Dose-Dependent Effect”.

Question: And the inhibition (MCF7 [10])?
Answer: Its inhibition is “Active”.

Question: What about the inhibition (Ramos [11]) of the same molecule?
Answer: Its inhibition is “Active”.

Question: What about the inhibition (HeLa [12]) of the same molecule?
Answer: Its inhibition is “Active”.

Question: What about the inhibition (Ramos [13]) of the same molecule?
Answer: The inhibition was “Active”.

Question: What about the inhibition (MCF7 [14]) of the same molecule?
Answer: The inhibition was “Active”.

Question: And the inhibition (HeLa [15])?
Answer: The inhibition was “Active”.

Question: And the inhibition (MCF7 [16])?
Answer: Its inhibition is “Active”.

Question: And the inhibition (MCF7 [17])?
Answer: Its inhibition is “Active”.

Question: What about the inhibition (MCF7 [18]) of the same molecule?
Answer: The inhibition was “Active”.

Question: What about the inhibition [19] of the same molecule?
Answer: The inhibition was “Active”.

Question: What does the source list for CC(=O)c1c(C)c2cnc(Nc3ccc(N4CCNCC4)cn3)nc2n(C2CCCC2)c1=O?
Answer: inhibition [20]: Active; inhibition [21]: Active; inhibition [22]: Active; inhibition [23]: Active

Question: What does the source list for O=c1cc(N2CCOCC2)oc2c(-c3ccccc3)cccc12 [LY-294002]?
Answer: inhibition (MCF7 [24]): Active; inhibition (MCF7 [25]): Active; Activity [26]: Non-Toxic; inhibition (MCF7 [27]): Active; inhibition (MCF7 [28]): Dose-Dependent Effect
